# Laboratory results taken from ChEMBL document CHEMBL4024803, “New Steroidal 4-Aminoquinolines Antagonize Botulinum Neurotoxin Serotype A in Mouse Embryonic Stem Cell Derived Motor Neurons in Postintoxication Model” (J Med Chem, 2018).
# Experiments:
# [1] = tested on: Mus musculus; test: Cmax in mouse at 600 mg/kg, po by UPLC-MS/MS method; assay type: ADME, organism-based; set-up: dose 600 mg/kg, route oral; settings: in vivo
# Method in brief: (§1)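 Single oral dose (400 mg/kg, 7 mice; 600 mg/kg, 6 mice), dissolved in DMSO and suspended in 0.5% hydroxyethylcellulose–0.1% Tween 80. Blood taken by cardiac puncture under chloroform, one mouse per time point, 15–120 min. Serum proteins precipitated with 2 volumes acetonitrile; analysed by UPLC-MS/MS against blank human serum calibration. Half-life read from the concentration–time curve.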
# [2] = target: Botulinum neurotoxin type A (Clostridium botulinum) (UniProt P0DPI0); test: Inhibition of Clostridium botulinum BoNT/A holotoxin-mediated SNAP-25 cleavage in mouse HBG3 cell-derived motor neurons assessed as full length of SNAP-25 at 10 uM preincubated for 30 mins followed by intoxication measured after 4 hrs by Western blot method relative to control; set-up: scale not given: the % may be the effect or the level left
# [3] = tested on: Mus musculus; test: Drug metabolism in mouse assessed as monoacetylated metabolite formation at 400 to 600 mg/kg, po by UPLC-MS/MS method; assay type: ADME, organism-based; settings: in vivo
# [4] = tested on: Mus musculus; test: Time at which drug concentration stays above 3 uM in mouse at 600 mg/kg, po by UPLC-MS/MS method; assay type: ADME, organism-based; settings: in vivo
# Method in brief: (§2)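 Single oral dose in DMSO suspended in 0.5% hydroxyethylcellulose–0.1% Tween 80, given to 7 (400 mg/kg) or 6 (600 mg/kg) mice. Serum came from cardiac puncture under chloroform, one mouse per time point, 15–120 min. Acetonitrile-precipitated serum was analysed by UPLC-MS/MS against calibration in blank human serum.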
# [5] = target: T1, Cytochrome P450 3A4 (Homo sapiens, UniProt P08684); test: Inhibition of CYP3A4 (unknown origin) using DBF as substrate; assay type: ADME
# Method in brief: (§3)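 Active CYP450 enzyme incubated at 37°C for a set time with a fluorogenic probe substrate (BQ, DBF or BFC for CYP3A4; CEC for CYP2C19; AMMC for CYP2D6). IC50 derived from net fluorescent signal.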
# [6] = Drug uptake in mouse serum at 400 mg/kg, po measured at 45 mins by UPLC-MS/MS method; assay type: ADME, organism-based; settings: read-out: Drug uptake; method in brief: as §1
# [7] = Apparent permeability across basolateral to apical side in MDCK cells expressing MDR1 after 1 hr; assay type: ADME, cell-based, Canis lupus familiaris; settings: dog
# Method in brief: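 MDR1-transfected MDCK cell monolayer; compound applied to the basolateral compartment and incubated 1 h at 37°C. Apparent permeability measured in the B→A direction.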
# [8] = tested on: Mus musculus; test: Drug metabolism in mouse assessed as (3alpha,5beta,7alpha,12alpha)-3-Amino-24-({4-[(7-chloroquinolin-4-yl)amino]butyl}amino)cholane-7,12-diol formation at 400 to 600 mg/kg, po by UPLC-MS/MS method; assay type: ADME, organism-based; settings: in vivo
# [9] = target: Botulinum neurotoxin type A (Clostridium botulinum) (UniProt P0DPI0); test: Inhibition of Clostridium botulinum BoNT/A holotoxin-mediated SNAP-25 cleavage in mouse HBG3 cell-derived motor neurons assessed as full length of SNAP-25 at 20 uM treated at 60 mins post intoxication by Western blot method relative to control; set-up: scale not given: the % may be the effect or the level left
# [10] = tested on: Mus musculus; test: Drug metabolism in mouse assessed as M+16 metabolite formation at 400 to 600 mg/kg, po by UPLC-MS/MS method; assay type: ADME, organism-based; settings: in vivo
# [11] = tested on: Liver; test: Half life in mouse liver microsomes; assay type: ADME, microsome
# Method in brief: (§4)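 Substrate-depletion assay: compound incubated with human or mouse liver microsomes for 1 h at 37°C. Half-life and intrinsic clearance derived from compound loss.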
# [12] = tested on: Mus musculus; test: Tmax in mouse at 400 mg/kg, po by UPLC-MS/MS method; assay type: ADME, organism-based; settings: in vivo; method in brief: as §2
# [13] = Distribution co-efficient, log D of the compound at pH 1 by reversed-phase thin-layer chromatographic method; assay type: physicochemical; settings: buffer
# Method in brief: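 Reversed-phase thin-layer chromatography at pH 1, mobile phase MeOH/HCl (70/30).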
# [14] = Drug uptake in mouse serum at 400 mg/kg, po measured at 60 mins by UPLC-MS/MS method; assay type: ADME, organism-based; settings: read-out: Drug uptake; method in brief: as §1
# [15] = tested on: Mus musculus; test: AUC (0 to 120 mins) in mouse at 400 mg/kg, po by UPLC-MS/MS method; assay type: ADME, organism-based; set-up: dose 400 mg/kg, time < 2 hr, route oral; settings: in vivo, 2 h
# [16] = target: Botulinum neurotoxin type A (Clostridium botulinum) (UniProt P0DPI0); test: (§5) Inhibition of Clostridium botulinum BoNT/A holotoxin-mediated SNAP-25 cleavage in mouse HBG3 cell-derived motor neurons preincubated for 30 mins followed by intoxication measured after 4 hrs by Western blot method
# [17] = target: Botulinum neurotoxin type A (Clostridium botulinum, UniProt P0DPI0); test: as §5
# [18] = tested on: Mus musculus; test: Half life in mouse at 600 mg/kg, po by UPLC-MS/MS method; assay type: ADME, organism-based; settings: in vivo; method in brief: as §1
# [19] = tested on: Mus musculus; test: Half life in mouse at 400 mg/kg, po by UPLC-MS/MS method; assay type: ADME, organism-based; settings: in vivo; method in brief: as §1
# [20] = tested on: Mus musculus; test: Toxicity in mouse assessed as effect on appearance at 160 mg/kg, po administered for 3 days measured 2 times a day for 30 days; assay type: organism-based; settings: in vivo, 720 h
# Method in brief: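 Groups of five healthy mice were dosed per os for three consecutive days, suspended in 0.5% hydroxyethylcellulose–0.1% Tween 80. Behaviour and appearance were monitored twice daily for 30 days, with survival assessed at 30 days. Non-toxic was defined as all 5 surviving with normal appearance and behaviour.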
# [21] = tested on: Mus musculus; test: Drug metabolism in mouse assessed as M+32 metabolite formation at 400 to 600 mg/kg, po by UPLC-MS/MS method; assay type: ADME, organism-based; settings: in vivo
# [22] = Octanol/TBS buffer distribution co-efficient, […] by shake flask method; assay type: physicochemical; settings: octanol/water
# [23] = target: T1, Cytochrome P450 3A4; test: Inhibition of CYP3A4 (unknown origin) using BQ as substrate; assay type: ADME; method in brief: as §3
# [24] = tested on: Liver; test: Intrinsic clearance in human liver microsomes after 1 hr; assay type: ADME, microsome; method in brief: as §4
# [25] = tested on: Mus musculus; test: Time at which drug concentration stays above 3 uM in mouse at 400 mg/kg, po by UPLC-MS/MS method; assay type: ADME, organism-based; settings: in vivo; method in brief: as §2
# [26] = Drug uptake in mouse serum at 600 mg/kg, po measured at 120 mins by UPLC-MS/MS method; assay type: ADME, organism-based; settings: read-out: Drug uptake; method in brief: as §1
# [27] = Drug uptake in mouse serum at 400 mg/kg, po measured at 15 mins by UPLC-MS/MS method; assay type: ADME, organism-based; settings: read-out: Drug uptake; method in brief: as §1
# [28] = tested on: Mus musculus; test: Toxicity in mouse assessed as effect on appearance at 400 to 600 mg/kg, po administered as single dose measured 2 times a day for 30 days; assay type: organism-based; settings: in vivo, 720 h
# Method in brief: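 Two groups of 5 healthy mice each received one oral dose, 400 or 600 mg/kg. Survival, appearance and behaviour were followed for 30 days. Non-toxic was defined as all 5 surviving with normal appearance and behaviour.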
# [29] = Drug uptake in mouse serum at 600 mg/kg, po measured at 60 mins by UPLC-MS/MS method; assay type: ADME, organism-based; settings: read-out: Drug uptake; method in brief: as §1
# T1 sequence (P08684 whole entry): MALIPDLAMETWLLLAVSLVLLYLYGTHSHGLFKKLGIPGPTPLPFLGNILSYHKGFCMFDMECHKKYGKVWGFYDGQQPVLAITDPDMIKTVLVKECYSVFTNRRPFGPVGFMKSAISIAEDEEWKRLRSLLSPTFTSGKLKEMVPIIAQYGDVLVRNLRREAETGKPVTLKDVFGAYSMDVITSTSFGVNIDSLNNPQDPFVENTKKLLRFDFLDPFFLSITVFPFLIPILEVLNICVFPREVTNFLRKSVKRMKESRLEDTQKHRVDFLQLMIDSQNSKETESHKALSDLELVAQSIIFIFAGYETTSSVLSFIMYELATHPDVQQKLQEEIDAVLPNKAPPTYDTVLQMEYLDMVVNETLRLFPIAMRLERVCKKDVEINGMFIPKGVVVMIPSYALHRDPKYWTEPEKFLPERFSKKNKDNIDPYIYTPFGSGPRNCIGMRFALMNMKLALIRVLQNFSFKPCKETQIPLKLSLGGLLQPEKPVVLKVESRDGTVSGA
smiles,measurement,setting,value
CC(=O)O[C@H]1C[C@H]2[C@@H]([C@H](OC(C)=O)C[C@@H]3C[C@H](N)CC[C@@]32C)[C@@H]2CC[C@H]([C@H](C)CCCNCCCCNc3ccnc4cc(Cl)ccc34)[C@@]12C,Cmax,[1],11.9 µM
same,Activity,[2],72%
same,Drug metabolism,[3],Metabolite_Notdetected
same,Time,[4],> 45 min
same,IC50,[5],1200 nM
same,concentration at 0.75 h,[6],3.3 µM
same,Papp,[7],24.6 ×10⁻⁶ cm/s
same,Drug metabolism,[8],Metabolite_Notdetected
same,Activity,[9],45%
same,Drug metabolism,[10],Metabolite_Notdetected
same,t1/2,[11],> 60 min
same,Tmax,[12],22 min
same,chromatographic logD,[13],2.55
same,concentration at 1 h,[14],2.8 µM
same,AUC,[15],253 µM·min
same,inhibition,[16],Dose-dependent effect
same,IC50,[17],10000 nM
same,t1/2,[18],23 min
same,t1/2,[19],43 min
same,Activity,[20],Non-Toxic
same,Drug metabolism,[21],Metabolite_Notdetected
same,logD,[22],2.07
same,IC50,[23],1100 nM
same,CLH,[24],< 23 µL/min/mg
same,Time,[25],> 45 min
same,concentration at 2 h,[26],2.4 µM
same,concentration at 0.25 h,[27],3.3 µM
same,Activity,[28],Non-Toxic
same,concentration at 1 h,[29],2.5 µM
